Results gathered from unrelated publications.
Each line is one published result; the experiments were not run side by side.
Target: Serine/threonine-protein kinase pim-3 (PIM3, Homo sapiens, UniProt Q86V86)

O=C(O)[C@H]1[C@H](Cn2nnc3ccccc3c2=O)CC[C@@H]1C(=O)c1ccc(OCCC2CCOCC2)cc1  remaining binding (cell-free assay, competition with immobilised ligand; 1 µM): 86%
CN(c1ncccc1CNc1nc(Nc2ccc3c(c2)CC(=O)N3)ncc1C(F)(F)F)S(C)(=O)=O  inhibition (enzyme activity, inhibitor; 1 µM): 21.2%
CS(=O)(=O)NCC[C@H](NC(=O)c1cncc2c1cnn2-c1ccc(F)cc1)c1ccnc(S(C)(=O)=O)c1  remaining binding (cell-free assay, competition with immobilised ligand; 1 µM): 100%
O=C1Nc2ccc(Cl)cc2C1=Cc1cc(Cl)c(O)c(Cl)c1  remaining signal (cell-free assay; 0.5 µM): 14.5%
Cc1ccc(NC(=O)c2ccc(C)c(C(F)(F)F)c2)cc1C#Cc1nn(C2CCC(O)CC2)c2ncnc(N)c12 (stereo not shown)  remaining signal (cell-free assay; 10 µM): 99%
O=C(NCc1ncc(C(F)(F)F)cc1Cl)c1ccc2c(c1)C1(CCS(=O)(=O)CC1)[C@H](C1CC1)N2S(=O)(=O)c1ccc(F)cc1  remaining binding (cell-free assay, competition with immobilised ligand; 1 µM): 100%
CC/C(=N\NC(=O)NCc1cccc(O)c1)c1ccc(O)c(C)c1O  inhibition (enzyme activity, inhibitor; 0.1 µM): 4.6%
COc1cc(Nc2c(C#N)cnc3cc(OCCCN4CCN(C)CC4)c(OC)cc23)c(Cl)cc1Cl  remaining signal (cell-free assay; 0.5 µM): 97.7%
CS(=O)(=O)N1CCCC(NC(=O)[C@H](CCC2CCCCC2)NC(=O)c2ccc(CNC(=O)c3cnc4ccccn34)cc2)C1 (stereo partly shown)  remaining binding (cell-free assay, competition with immobilised ligand; 0.1 µM): 99%
N#CCCc1ccc2c(c1)-c1[nH]c3ccc([N+](=O)[O-])cc3c1CC(=O)N2  remaining signal (cell-free assay; 0.5 µM): 70.9%
Nc1ncnc2occ(-c3ccc(NC(=O)Nc4cc(C(F)(F)F)ccc4F)cc3)c12  remaining signal (cell-free assay, inhibitor; 20 µM): 79%
Cc1cnc(NC2CCOCC2)nc1-n1cnc(C(=O)NC(CN)c2cc(F)cc(Cl)c2)c1 (stereo not shown)  remaining activity (enzyme activity, inhibitor, radiometric; 1 µM): 95%
Nc1nc(Nc2ccccc2)sc1C(=O)c1c(F)cccc1F  remaining activity (enzyme activity, inhibitor; 10 µM): 69%
O=C(Nc1cnn(-c2csc(C(=O)NC3COC3)c2)c1)Nc1ccccc1Cl  remaining activity (enzyme activity, inhibitor; 5 µM): 61.2%
CNC(=O)c1cc(Oc2ccc(NC(=O)Nc3ccc(Cl)c(C(F)(F)F)c3)cc2)ccn1  inhibition (enzyme activity, inhibitor; 10 µM): -16%
Cn1c2c(c3ccc(Cl)c(Cl)c31)C(C#N)C1(CCNCC1)NC2=O (racemic)  ΔTm (thermal stability, DSF; 10 µM): > 8 °C
Cc1ccc(C(=O)Nc2ccc(CN3CCN(C)CC3)c(C(F)(F)F)c2)cc1C#Cc1cnc2cccnn12  remaining activity (enzyme activity, inhibitor; 23.5 nM): 100%
FC(F)c1nc2ccccc2n1-c1nc(N2CCOCC2)nc(N2CCOCC2)n1  remaining activity (enzyme activity, inhibitor; 10 µM): 76%
O=C(N1CCS(=O)(=O)CC1)N1C[C@H](c2ccc(OC(F)(F)F)cc2)C[C@H](c2nc(C3CC3)no2)C1  remaining binding (cell-free assay, competition with immobilised ligand; 1 µM): 100%
Oc1cccc(-c2nc(N3CCOCC3)c3oc4ncccc4c3n2)c1  remaining activity (enzyme activity, inhibitor; 10 µM): 41%
CC(C)(O)[C@H]1CC[C@H](Nc2ccc3ncc(-c4cccc(C(F)(F)F)c4)n3n2)CC1  remaining activity (enzyme activity, inhibitor; 1 µM): 3.14%
Cc1cc(-n2nc(Cc3cc(F)cc(C(F)(F)F)c3)nc2C)ccc1C(N)=O  remaining binding (cell-free assay, competition with immobilised ligand; 1 µM): 100%
O=C(CSc1nc2nccnc2c(=O)n1CCc1ccccc1)Nc1nccs1  inhibition (enzyme activity, inhibitor; 10 µM): -7%
CC(=O)C1=C(C)N(c2cccc(C(F)(F)F)c2)C(=O)N[C@@H]1c1ccc(C#N)nc1  remaining binding (cell-free assay, competition with immobilised ligand; 1 µM): 100%
COc1cc(Nc2cnc(C#N)c(O[C@H](C)CN(C)C)n2)ncc1-c1cnn(C)c1  remaining activity (enzyme activity, inhibitor, radiometric; 10 µM): 17%
CC(C)(C)c1nc(-c2cccc(NS(=O)(=O)c3c(F)cccc3F)c2F)c(-c2ccnc(N)n2)s1  remaining activity (enzyme activity, inhibitor, radiometric; 1 µM): 100%
O=c1nc(-c2ccccn2)sc2ccccc12  remaining binding (binding, competition with immobilised ligand; 1 µM): 100%
Nc1nc(NC2CCCCC2)sc1C(=O)c1ccccc1  remaining activity (enzyme activity, inhibitor; 10 µM): 69%
